Source: ChEMBL document CHEMBL4725261, “Design, synthesis and evaluation of carbamate-linked uridyl-based inhibitors of human ST6Gal I” (Bioorg Med Chem, 2020)

Assays:
[1] = biological target: T1, Beta-galactoside alpha-2,6-sialyltransferase 1 (Homo sapiens, UniProt P15907); assay: Displacement of fluorescent probe from human ST6Gal-1 by fluorescence polarization assay
T1 sequence (P15907 whole entry): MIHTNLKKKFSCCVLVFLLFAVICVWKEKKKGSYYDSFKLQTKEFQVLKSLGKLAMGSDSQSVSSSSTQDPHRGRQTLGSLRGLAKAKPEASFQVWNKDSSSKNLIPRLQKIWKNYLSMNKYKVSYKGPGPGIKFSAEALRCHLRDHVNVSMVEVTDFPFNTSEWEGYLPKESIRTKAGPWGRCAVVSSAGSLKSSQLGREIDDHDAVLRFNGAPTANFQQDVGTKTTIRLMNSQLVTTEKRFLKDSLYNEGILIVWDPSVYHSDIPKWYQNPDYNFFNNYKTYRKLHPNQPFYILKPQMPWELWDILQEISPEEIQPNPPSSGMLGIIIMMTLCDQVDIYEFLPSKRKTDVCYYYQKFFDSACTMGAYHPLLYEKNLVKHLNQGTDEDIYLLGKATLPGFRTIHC

[2] = biological target: T1, Beta-galactoside alpha-2,6-sialyltransferase 1; assay: Inhibition of recombinant human N-terminal 6His-tagged ST6Gal-1 (Glu44 to Cys406 residues)
Procedure, shortened: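 Recombinant human ST6Gal I activity was measured in a luminescence microplate assay, and inhibition was expressed as Ki.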

[3] = biological target: T2, Beta-galactoside alpha-2,6-sialyltransferase 1 (Rattus norvegicus, UniProt P13721); assay: Inhibition of rat liver ST6Gal-1 by HPLC-based assay
T2 sequence (P13721 whole entry): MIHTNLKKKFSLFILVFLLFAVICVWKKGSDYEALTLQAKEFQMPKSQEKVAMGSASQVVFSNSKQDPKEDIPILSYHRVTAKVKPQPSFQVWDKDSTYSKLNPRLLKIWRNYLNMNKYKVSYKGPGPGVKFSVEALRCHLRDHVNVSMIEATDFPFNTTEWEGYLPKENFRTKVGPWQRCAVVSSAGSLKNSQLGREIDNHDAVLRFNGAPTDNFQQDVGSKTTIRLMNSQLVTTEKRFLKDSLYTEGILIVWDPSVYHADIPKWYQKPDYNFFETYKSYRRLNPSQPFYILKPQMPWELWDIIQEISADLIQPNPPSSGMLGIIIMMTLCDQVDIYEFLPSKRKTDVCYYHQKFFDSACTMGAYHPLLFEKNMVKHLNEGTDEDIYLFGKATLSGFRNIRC

[4] = biological target: T2, Beta-galactoside alpha-2,6-sialyltransferase 1; assay: Inhibition of rat liver ST6Gal-1 using […] measured up to 20 mins by HPLC analysis
[5] = test system: MIA PaCa-2; assay: Cytotoxicity against human MIA PaCa-2 cells assessed as reduction in cell viability at 200 uM after 24 to 48 hrs by MTS assay; format: cell-based; details: mia paca-2, 200 µM, time 24-48 hrs

Row | SMILES | Ki [2] [µM] | Activity [5] | also measured
1 | Nc1ccn([C@@H]2O[C@H](COP(=O)(O)O[C@@H](c3cccc(NC(=O)c4ccc(C(=O)O)c(-c5c6ccc(=O)cc-6oc6cc(O)ccc56)c4)c3)P(=O)(O)O)[C@@H](O)[C@H]2O)c(=O)n1 |  |  | Kd [1]: 0.022 µM
2 | O=C(NC[C@H]1O[C@@H](n2ccc(=O)[nH]c2=O)[C@H](O)[C@@H]1O)OC(c1ccc(F)cc1)P(=O)(O)O (stereo in doubt; 28c-(l)) | 1.1 |  | 
3 | CC(=O)N[C@H]1[C@@H](Oc2ccccc2)OC([C@@H](OP(=O)(O)OC[C@H]2O[C@@H](n3ccc(N)nc3=O)[C@H](O)[C@@H]2O)P(=O)(O)O)=C[C@@H]1O |  |  | Ki [3]: 0.029 µM
4 | Nc1ccn([C@@H]2O[C@H](COP(=O)(O)O[C@@H](c3cccc(Oc4ccccc4)c3)P(=O)(O)O)[C@@H](O)[C@H]2O)c(=O)n1 |  |  | Ki [4]: 0.07 µM
5 | Nc1ccn([C@@H]2O[C@H](CNC(=O)OC(c3cccc(Oc4ccccc4)c3)P(=O)([O-])[O-])[C@@H](O)[C@H]2O)c(=O)n1.[Na+].[Na+] (stereo in doubt; 30-(s)) |  | Non-Toxic | 
6 | CCCOc1cccc(C(OC(=O)NC[C@H]2O[C@@H](n3ccc(=O)[nH]c3=O)[C@H](O)[C@@H]2O)P(=O)(O)O)c1 (stereo in doubt; 28e-(l)) | 20.3 |  | 
7 | O=C(NC[C@H]1O[C@@H](n2ccc(=O)[nH]c2=O)[C@H](O)[C@@H]1O)OC(c1ccc(OC2CCCC2)cc1)P(=O)([O-])[O-].[Na+].[Na+] (stereo in doubt; 28i-(s)) | 55.5 | Non-Toxic | 
8 | O=C(NC[C@H]1O[C@@H](n2ccc(=O)[nH]c2=O)[C@H](O)[C@@H]1O)OC(c1ccc(F)c(Oc2ccccc2)c1)P(=O)([O-])[O-].[Na+].[Na+] (stereo in doubt; 28b-(s)) |  | Non-Toxic | 
9 | O=C(NC[C@H]1O[C@@H](n2ccc(=O)[nH]c2=O)[C@H](O)[C@@H]1O)OC(c1ccc(OC2CCCC2)cc1)P(=O)(O)O (stereo in doubt; 28i-(l)) | 11.5 |  | 
10 | O=C(NC[C@H]1O[C@@H](n2ccc(=O)[nH]c2=O)[C@H](O)[C@@H]1O)OC(c1cccc(F)c1)P(=O)([O-])[O-].[Na+].[Na+] (stereo in doubt; 28d-(s)) | 19.2 | Non-Toxic | 
11 | Nc1ccn([C@@H]2O[C@H](COP(=O)(O)O[C@H](c3cccc(NC(=O)c4ccc(C(=O)O)c(-c5c6ccc(=O)cc-6oc6cc(O)ccc56)c4)c3)P(=O)(O)O)[C@@H](O)[C@H]2O)c(=O)n1 |  |  | Kd [1]: 0.009 µM
12 | O=C(NC[C@H]1O[C@@H](n2ccc(=O)[nH]c2=O)[C@H](O)[C@@H]1O)OC(c1cc2ccccc2s1)P(=O)([O-])[O-].[Na+].[Na+] (stereo in doubt; 28k-(s)) | 8.5 | Non-Toxic | 
13 | O=C(NC[C@H]1O[C@@H](n2ccc(=O)[nH]c2=O)[C@H](O)[C@@H]1O)OC(c1ccccc1)P(=O)([O-])[O-].[Na+].[Na+] (stereo in doubt; 28j-(s)) |  | Non-Toxic | 
14 | CCCOc1cccc(C(OC(=O)NC[C@H]2O[C@@H](n3ccc(=O)[nH]c3=O)[C@H](O)[C@@H]2O)P(=O)([O-])[O-])c1.[Na+].[Na+] (stereo in doubt; 28e-(s)) |  | Non-Toxic | 
15 | COc1cccc(C(OC(=O)NC[C@H]2O[C@@H](n3ccc(=O)[nH]c3=O)[C@H](O)[C@@H]2O)P(=O)([O-])[O-])c1.[Na+].[Na+] (stereo in doubt; 28f-(s)) |  | Non-Toxic | 
16 | O=C(NC[C@H]1O[C@@H](n2ccc(=O)[nH]c2=O)[C@H](O)[C@@H]1O)OC(c1cccc(Oc2ccccc2)c1)P(=O)([O-])[O-].[Na+].[Na+] (stereo in doubt; 28a-(s)) |  | Non-Toxic | 
17 | COc1ccc(C(OC(=O)NC[C@H]2O[C@@H](n3ccc(=O)[nH]c3=O)[C@H](O)[C@@H]2O)P(=O)([O-])[O-])cc1.[Na+].[Na+] (stereo in doubt; 28g-(s)) |  | Non-Toxic | 
18 | O=C(NC[C@H]1O[C@@H](n2ccc(=O)[nH]c2=O)[C@H](O)[C@@H]1O)OC(c1csc2ccccc12)P(=O)([O-])[O-].[Na+].[Na+] (stereo in doubt; 28l-(s)) |  | Non-Toxic | 
19 | COc1ccc(C(OC(=O)NC[C@H]2O[C@@H](n3ccc(=O)[nH]c3=O)[C@H](O)[C@@H]2O)P(=O)([O-])[O-])cc1OC1CCCC1.[Na+].[Na+] (stereo in doubt; 28h-(s)) |  | Non-Toxic | 
20 | O=C(NC[C@H]1O[C@@H](n2ccc(=O)[nH]c2=O)[C@H](O)[C@@H]1O)OC(c1ccc(F)cc1)P(=O)([O-])[O-].[Na+].[Na+] (stereo in doubt; 28c-(s)) | 306 | Non-Toxic | 
